Test results taken from publication PMC8035306 (Journal of medicinal chemistry, 2021).

Tests used:
PRMT6 [1] = biological target: T1, PRMT6 (Homo sapiens, UniProt Q96LA8); assay: PRMT6 radiometric biochemical assay, 2 h preincubation
PRMT6 [2] = biological target: T1, PRMT6; assay: Methyltransferase selectivity panel: PRMT6; type: biochemical; details: at 1 and 10 μM
Method in brief: (§1)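 Panel of 33 methyltransferases (8 PRMTs, 21 PKMTs, 3 DNMTs, 1 RNA methyltransferase) run by an earlier published protocol. Test compound at 1 μM and 10 μM; n = 3.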

[3] = system: other 32 methyltransferases (PRMTs, PKMTs, DNMTs, RNA methyltransferase); assay: Methyltransferase selectivity panel: other 32 methyltransferases; type: biochemical; details: at 1 and 10 μM
Method in brief: as §1

[4] = biological target: Flag-tagged PRMT6 in HEK293T cells (Homo sapiens, UniProt Q96LA8); assay: Cellular PRMT6 assay; type: cell-based; details: 20 h, up to 10 μM
Flag-tagged PRMT6 in HEK293T cells, sequence (Q96LA8 whole entry): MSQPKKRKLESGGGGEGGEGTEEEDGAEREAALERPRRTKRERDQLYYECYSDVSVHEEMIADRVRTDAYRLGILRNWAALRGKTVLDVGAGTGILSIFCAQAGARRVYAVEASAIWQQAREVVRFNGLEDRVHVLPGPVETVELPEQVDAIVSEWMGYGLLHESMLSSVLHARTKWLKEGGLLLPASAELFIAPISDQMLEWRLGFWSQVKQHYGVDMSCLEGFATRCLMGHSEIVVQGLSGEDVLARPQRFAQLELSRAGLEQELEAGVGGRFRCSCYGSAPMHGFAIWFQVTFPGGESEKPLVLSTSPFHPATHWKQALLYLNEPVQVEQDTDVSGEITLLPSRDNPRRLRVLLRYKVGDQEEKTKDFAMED

HEK293T cells = assay: Toxicity to HEK293T cells seen in the cellular PRMT6 assay; type: cell-based; details: 20 h
HEK293T = assay: Cell viability assay; type: cell-based; details: up to 10 μM, 3 days treatment
Method in brief: (§2)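 Cells seeded at 1 × 10^4 per well and left 24 h, then exposed for 3 days to serially diluted test compound starting at 10 μM. CCK-8 (WST-8) reagent added, followed by 4 h at 37 °C; absorbance read at 450 nm. Results given as average ± SD of three replicate experiments.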

PNT2 = assay: Cell viability assay; type: cell-based; details: PNT2, up to 10 μM, 3 days treatment
Method in brief: as §2

MCF-7 = assay: Cell viability assay; type: cell-based; details: MCF-7, up to 10 μM, 3 days treatment
Method in brief: as §2

PRMT6 [5] = biological target: T1, PRMT6; assay: Mass spectrometry analysis for assessing covalent binding; details: PRMT6 incubated with compound for 2 h
Method in brief: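 Purified PRMT6 incubated with a 20-fold molar excess of test compound at room temperature, then acidified with 0.1% trifluoroacetic acid (aq.). Sample separated by HPLC on a 5–95% acetonitrile/water gradient and analysed by electrospray-ionisation time-of-flight mass spectrometry for mass shifts indicating covalent adducts.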

T1 sequence (Q96LA8 whole entry): as above

SMILES	activity against PRMT6 (in words) (PRMT6 [1])	inhibition of PRMT6 in methyltransferase panel (PRMT6 [2])	inhibition of other 32 methyltransferases [3]	reduction of cellular levels of H3R2me2a [4]	reduction of cellular levels of H4R3me2a [4]	toxicity to HEK293T cells (HEK293T cells; at 30 μM)	toxicity (cell viability) (HEK293T)	toxicity (cell viability) (PNT2)	toxicity (cell viability) (MCF-7)	decrease in the IC50 value after compound preincubation with PRMT6 (PRMT6 [1]; 2 h preincubation versus no incubation)	pattern of inhibition with respect to SAM cofactor and peptide substrate (PRMT6 [1]; 2 h preincubation, IC50 at various SAM or peptide concentrations)	covalent modification of PRMT6 (PRMT6 [5])	toxicity to HEK293T cells (HEK293T cells; up to 10 μM)
Cc1cc(C)cc([C@H]2c3cc(C)ccc3NC(=O)CN2C(=O)c2ccc(Br)s2)c1 [(S)-2, 4-(5-bromothiophene-2-carbonyl)-5-(3,5-dimethylphenyl)-7-methyl-1,3,4,5-tetrahydro-2H-benzo[e][1,4]diazepin-2-one]	inactive	did not significantly inhibit	did not significantly inhibit	did not significantly reduce	did not significantly reduce	significant toxicity	Neither (R)-2 nor (S)-2 showed any significant toxicity	Neither (R)-2 nor (S)-2 showed any significant toxicity	Neither (R)-2 nor (S)-2 showed any significant toxicity	–	–	–	–
Cc1cc(C)cc([C@@H]2c3cc(C)ccc3NC(=O)CN2C(=O)c2ccc(Br)s2)c1 [(R)-2, 4-(5-bromothiophene-2-carbonyl)-5-(3,5-dimethylphenyl)-7-methyl-1,3,4,5-tetrahydro-2H-benzo[e][1,4]diazepin-2-one]	–	potently inhibited	did not significantly inhibit	–	–	–	Neither (R)-2 nor (S)-2 showed any significant toxicity	Neither (R)-2 nor (S)-2 showed any significant toxicity	Neither (R)-2 nor (S)-2 showed any significant toxicity	more than 100 fold	noncompetitive	No covalent modification	did not show significant toxicity
